Results taken from ChEMBL document CHEMBL1250448, “Inhibitor hijacking of Akt activation” (Nat Chem Biol, 2009).
Activity calls are given as the source filed them. No cut-off for these calls is given here.

Tests used:
[1] = target: RAC-alpha serine/threonine-protein kinase (Homo sapiens, UniProt P31749); assay: Induction of AKT1 Ser473 phosphorylation expressed in IGF1-stimulated HEK293 cells treated 20 mins before IGF1 stimulation by immunoblotting; assay type: cell-based
Summary of the method: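 HEK293 cells (not transfected), serum-starved overnight, then given inhibitor for 20 min before 50 ng/ml IGF-1 for a further 10 min. Cells detached in ice-cold Ca/Mg-free PBS with 0.04% EDTA and lysed in Tris pH 7.5 Triton buffer with protease/phosphatase inhibitors. Lysates cleared at 14000 g, protein equalised by Bradford, and pThr308, pSer473 and GSK3β pSer9 read by immunoblot with ECL.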

[2] = target: Casein kinase I isoform epsilon (Homo sapiens) (UniProt P49674); assay: Inhibition of CSNK1E at 1 uM in presence of 10 uM ATP by Select Screen kinase assay relative to untreated control
[3] = target: Serine/threonine-protein kinase D1 (Homo sapiens) (UniProt Q15139); assay: Inhibition of PRKD1 at 1 uM in presence of 10 uM ATP by Select Screen kinase assay relative to untreated control
[4] = target: Serine/threonine-protein kinase D2 (Homo sapiens) (UniProt Q9BZL6); assay: Inhibition of PRKD2 at 1 uM in presence of 10 uM ATP by Select Screen kinase assay relative to untreated control
[5] = target: cGMP-dependent protein kinase 2 (Homo sapiens) (UniProt Q13237); assay: Inhibition of PRKG2 at 1 uM in presence of 10 uM ATP by Select Screen kinase assay relative to untreated control
[6] = target: Proto-oncogene tyrosine-protein kinase receptor Ret (Homo sapiens) (UniProt P07949); assay: Inhibition of RET at 1 uM in presence of 100 uM ATP by Select Screen kinase assay relative to untreated control
Summary of the method: (§1)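 Profiling panel of 220 purified kinases (SelectScreen), each compound tested at 1 μM. Read-out is percent inhibition of kinase activity.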

[7] = system: Proto-oncogene tyrosine-protein kinase receptor Ret (Homo sapiens), P07949 [Y791F]; assay: Inhibition of RET Y791F mutant at 1 uM in presence of 10 uM ATP by Select Screen kinase assay relative to untreated control; summary of the method: as §1
[8] = system: Tyrosine-protein kinase ABL1 (Homo sapiens), P00519 [G250E]; assay: Inhibition of ABL1 G250E mutant at 1 uM in presence of 10 uM ATP by Select Screen kinase assay relative to untreated control
Summary of the method: (§2)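 Single-point screen at 1 μM against a panel of 220 purified kinases, run by Invitrogen staff as a SelectScreen profiling service. Read-out is percent inhibition of kinase activity.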

[9] = system: Tyrosine-protein kinase ABL1 (Homo sapiens), P00519 [T315I]; assay: Inhibition of ABL1 T315I mutant at 1 uM in presence of 10 uM ATP by Select Screen kinase assay relative to untreated control; summary of the method: as §2
[10] = target: Tyrosine-protein kinase ABL2 (Homo sapiens) (UniProt P42684); assay: Inhibition of ABL2 at 1 uM in presence of 10 uM ATP by Select Screen kinase assay relative to untreated control; summary of the method: as §2
[11] = target: Beta-adrenergic receptor kinase 1 (Homo sapiens) (UniProt P25098); assay: Inhibition of ADRBK1 at 1 uM in presence of 10 uM ATP by Select Screen kinase assay relative to untreated control; summary of the method: as §2
[12] = target: Rho-associated protein kinase 2 (Homo sapiens) (UniProt O75116); assay: Inhibition of ROCK2 at 1 uM in presence of 10 uM ATP by Select Screen kinase assay relative to untreated control; summary of the method: as §1
[13] = target: Ribosomal protein S6 kinase alpha-1 (Homo sapiens) (UniProt Q15418); assay: Inhibition of RPS6KA1 at 1 uM in presence of 100 uM ATP by Select Screen kinase assay relative to untreated control
[14] = target: Ribosomal protein S6 kinase beta-1 (Homo sapiens, UniProt P23443); assay: Inhibition of RPS6KB1 at 1 uM in presence of 10 uM ATP by Select Screen kinase assay relative to untreated control
[15] = target: Calcium/calmodulin-dependent protein kinase type II subunit delta (Homo sapiens) (UniProt Q13557); assay: Inhibition of CAMK2D at 1 uM in presence of 10 uM ATP by Select Screen kinase assay relative to untreated control; summary of the method: as §2
[16] = target: Serine/threonine-protein kinase MRCK beta (Homo sapiens) (UniProt Q9Y5S2); assay: Inhibition of CDC42 binding protein beta at 1 uM in presence of 10 uM ATP by Select Screen kinase assay relative to untreated control; summary of the method: as §2
[17] = target: Dual specificity protein kinase CLK3 (Homo sapiens) (UniProt P49761); assay: Inhibition of CLK3 at 1 uM in presence of 100 uM ATP by Select Screen kinase assay relative to untreated control
Summary of the method: (§3)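 Part of a 220-kinase panel of purified kinases, each tested with compound at 1 μM. Percent inhibition was measured in the Invitrogen SelectScreen profiling assay.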

[18] = target: Dual specificity tyrosine-phosphorylation-regulated kinase 1B (Homo sapiens) (UniProt Q9Y463); assay: Inhibition of DYRK1B at 1 uM in presence of 10 uM ATP by Select Screen kinase assay relative to untreated control; summary of the method: as §3
[19] = target: Ephrin type-A receptor 3 (Homo sapiens) (UniProt P29320); assay: Inhibition of EPHA3 at 1 uM in presence of 10 uM ATP by Select Screen kinase assay relative to untreated control; summary of the method: as §3
[20] = target: Tyrosine-protein kinase ITK/TSK (Homo sapiens) (UniProt Q08881); assay: Inhibition of ITK at 1 uM in presence of 10 uM ATP by Select Screen kinase assay relative to untreated control
[21] = system: Tyrosine-protein kinase JAK2 (Homo sapiens), O60674 [V617F]; assay: Inhibition of JAK2 JH1 JH2 domain V617F mutant at 1 uM in presence of 10 uM ATP by Select Screen kinase assay relative to untreated control
[22] = target: Mitogen-activated protein kinase 11 (Homo sapiens) (UniProt Q15759); assay: Inhibition of MAPK11 at 1 uM in presence of 100 uM ATP by Select Screen kinase assay relative to untreated control
[23] = target: Serine/threonine-protein kinase PAK 6 (Homo sapiens) (UniProt Q9NQU5); assay: Inhibition of PAK6 at 1 uM in presence of 10 uM ATP by Select Screen kinase assay relative to untreated control
[24] = target: Serine/threonine-protein kinase pim-2 (Homo sapiens) (UniProt Q9P1W9); assay: Inhibition of PIM2 at 1 uM in presence of 10 uM ATP by Select Screen kinase assay relative to untreated control
[25] = target: Serine/threonine-protein kinase PLK2 (Homo sapiens) (UniProt Q9NYY3); assay: Inhibition of PLK2 at 1 uM in presence of 10 uM ATP by Select Screen kinase assay relative to untreated control
[26] = target: Protein kinase C beta type (Homo sapiens) (UniProt P05771); assay: Inhibition of PRKCB1 at 1 uM in presence of 10 uM ATP by Select Screen kinase assay relative to untreated control
Protein kinase C beta type (Homo sapiens), sequence (P05771 2-671 limits assumed): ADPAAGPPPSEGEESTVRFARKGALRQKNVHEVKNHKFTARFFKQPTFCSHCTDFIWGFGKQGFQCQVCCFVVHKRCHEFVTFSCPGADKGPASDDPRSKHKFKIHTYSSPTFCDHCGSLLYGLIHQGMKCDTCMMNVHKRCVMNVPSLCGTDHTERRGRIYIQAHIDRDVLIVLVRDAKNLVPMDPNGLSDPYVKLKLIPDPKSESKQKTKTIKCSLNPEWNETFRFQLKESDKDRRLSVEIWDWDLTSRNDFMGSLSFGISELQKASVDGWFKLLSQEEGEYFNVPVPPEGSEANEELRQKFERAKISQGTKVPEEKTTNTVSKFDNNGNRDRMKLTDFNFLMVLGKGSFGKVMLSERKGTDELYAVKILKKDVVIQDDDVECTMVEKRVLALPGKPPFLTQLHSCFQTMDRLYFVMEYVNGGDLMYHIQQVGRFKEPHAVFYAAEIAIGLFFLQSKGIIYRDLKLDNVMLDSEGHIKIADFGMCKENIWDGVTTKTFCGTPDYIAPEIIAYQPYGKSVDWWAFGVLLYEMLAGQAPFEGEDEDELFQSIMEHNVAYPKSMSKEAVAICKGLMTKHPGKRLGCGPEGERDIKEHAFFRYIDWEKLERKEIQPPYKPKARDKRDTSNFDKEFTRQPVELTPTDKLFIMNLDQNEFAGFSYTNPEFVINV

Dual specificity protein kinase CLK3 (Homo sapiens), sequence (P49761 whole entry, looked up): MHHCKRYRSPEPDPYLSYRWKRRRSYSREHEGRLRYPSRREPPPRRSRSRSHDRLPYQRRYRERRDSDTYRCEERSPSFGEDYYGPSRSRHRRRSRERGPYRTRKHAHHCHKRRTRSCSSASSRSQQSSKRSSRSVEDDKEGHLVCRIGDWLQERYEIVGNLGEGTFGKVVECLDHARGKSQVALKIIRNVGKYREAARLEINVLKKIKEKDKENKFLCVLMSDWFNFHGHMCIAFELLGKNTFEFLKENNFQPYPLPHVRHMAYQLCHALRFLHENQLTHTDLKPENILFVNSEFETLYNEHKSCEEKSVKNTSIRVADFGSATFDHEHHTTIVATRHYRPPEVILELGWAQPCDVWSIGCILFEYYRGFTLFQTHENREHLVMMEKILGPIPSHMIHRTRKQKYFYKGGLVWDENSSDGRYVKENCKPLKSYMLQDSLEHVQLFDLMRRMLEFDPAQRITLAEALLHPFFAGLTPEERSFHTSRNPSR
Beta-adrenergic receptor kinase 1 (Homo sapiens), sequence (P25098 whole entry): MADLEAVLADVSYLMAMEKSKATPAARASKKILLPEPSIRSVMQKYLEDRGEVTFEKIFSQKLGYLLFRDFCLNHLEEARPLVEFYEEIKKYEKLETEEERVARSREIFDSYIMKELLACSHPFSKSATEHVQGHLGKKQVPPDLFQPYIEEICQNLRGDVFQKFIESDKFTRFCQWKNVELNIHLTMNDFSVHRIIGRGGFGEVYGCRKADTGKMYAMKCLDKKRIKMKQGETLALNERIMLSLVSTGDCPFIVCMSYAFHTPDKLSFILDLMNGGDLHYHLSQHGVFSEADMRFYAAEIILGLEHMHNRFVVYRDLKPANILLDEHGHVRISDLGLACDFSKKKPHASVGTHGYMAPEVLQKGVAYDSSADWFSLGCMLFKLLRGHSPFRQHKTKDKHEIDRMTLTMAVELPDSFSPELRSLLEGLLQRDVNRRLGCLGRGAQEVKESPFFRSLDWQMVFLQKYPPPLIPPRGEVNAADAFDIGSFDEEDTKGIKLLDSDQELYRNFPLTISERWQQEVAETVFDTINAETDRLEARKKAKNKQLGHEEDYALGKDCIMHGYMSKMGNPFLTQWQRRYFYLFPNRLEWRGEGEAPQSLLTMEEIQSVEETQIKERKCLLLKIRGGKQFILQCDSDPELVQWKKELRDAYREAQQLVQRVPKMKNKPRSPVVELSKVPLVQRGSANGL
Tyrosine-protein kinase ABL2 (Homo sapiens), sequence (P42684 whole entry): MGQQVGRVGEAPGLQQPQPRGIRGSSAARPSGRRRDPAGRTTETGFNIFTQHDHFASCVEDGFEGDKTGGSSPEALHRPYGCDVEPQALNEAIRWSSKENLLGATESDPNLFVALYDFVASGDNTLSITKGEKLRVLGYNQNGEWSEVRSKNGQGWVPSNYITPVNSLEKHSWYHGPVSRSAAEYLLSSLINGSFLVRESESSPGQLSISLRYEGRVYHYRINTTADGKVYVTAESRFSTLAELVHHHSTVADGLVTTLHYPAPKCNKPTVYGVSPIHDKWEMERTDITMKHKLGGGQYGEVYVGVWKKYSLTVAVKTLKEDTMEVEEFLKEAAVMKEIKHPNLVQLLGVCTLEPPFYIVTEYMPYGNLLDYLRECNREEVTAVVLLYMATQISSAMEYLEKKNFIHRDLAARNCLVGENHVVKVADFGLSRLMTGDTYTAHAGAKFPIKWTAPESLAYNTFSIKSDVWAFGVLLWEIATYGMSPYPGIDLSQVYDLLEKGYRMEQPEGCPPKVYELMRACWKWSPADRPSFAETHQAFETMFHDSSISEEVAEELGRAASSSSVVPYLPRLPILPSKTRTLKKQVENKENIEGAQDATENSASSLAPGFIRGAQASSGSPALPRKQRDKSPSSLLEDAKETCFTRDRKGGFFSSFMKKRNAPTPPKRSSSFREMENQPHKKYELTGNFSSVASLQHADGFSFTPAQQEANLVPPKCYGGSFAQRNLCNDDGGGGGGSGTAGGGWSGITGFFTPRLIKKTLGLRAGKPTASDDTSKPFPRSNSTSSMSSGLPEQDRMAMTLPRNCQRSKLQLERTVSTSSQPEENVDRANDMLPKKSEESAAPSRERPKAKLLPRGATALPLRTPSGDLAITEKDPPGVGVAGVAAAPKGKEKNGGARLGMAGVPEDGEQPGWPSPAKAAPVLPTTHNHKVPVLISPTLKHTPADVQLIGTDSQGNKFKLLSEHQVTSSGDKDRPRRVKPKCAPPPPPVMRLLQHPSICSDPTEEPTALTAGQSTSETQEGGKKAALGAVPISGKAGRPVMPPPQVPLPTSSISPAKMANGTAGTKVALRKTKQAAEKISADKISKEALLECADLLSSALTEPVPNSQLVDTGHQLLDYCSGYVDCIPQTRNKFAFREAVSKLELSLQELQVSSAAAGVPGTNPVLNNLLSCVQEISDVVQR
Serine/threonine-protein kinase PLK2 (Homo sapiens), sequence (Q9NYY3 whole entry, looked up): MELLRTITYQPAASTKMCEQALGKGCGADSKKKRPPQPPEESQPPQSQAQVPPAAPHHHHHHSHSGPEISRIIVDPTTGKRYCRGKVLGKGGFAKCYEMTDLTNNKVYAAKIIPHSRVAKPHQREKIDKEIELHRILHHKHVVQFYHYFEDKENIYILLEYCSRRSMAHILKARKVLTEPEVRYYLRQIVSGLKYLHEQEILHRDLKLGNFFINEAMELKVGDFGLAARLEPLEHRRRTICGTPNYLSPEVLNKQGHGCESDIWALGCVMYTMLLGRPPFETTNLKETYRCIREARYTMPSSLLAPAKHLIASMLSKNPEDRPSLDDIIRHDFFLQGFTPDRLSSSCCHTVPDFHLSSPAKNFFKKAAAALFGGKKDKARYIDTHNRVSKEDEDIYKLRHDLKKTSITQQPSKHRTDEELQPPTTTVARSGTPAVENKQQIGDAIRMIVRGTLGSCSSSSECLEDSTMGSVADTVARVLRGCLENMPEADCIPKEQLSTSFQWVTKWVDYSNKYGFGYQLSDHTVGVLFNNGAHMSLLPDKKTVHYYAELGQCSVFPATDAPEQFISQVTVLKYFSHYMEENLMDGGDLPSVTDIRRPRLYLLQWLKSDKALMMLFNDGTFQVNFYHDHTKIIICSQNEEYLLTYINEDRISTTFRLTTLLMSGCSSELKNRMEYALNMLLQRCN
Ribosomal protein S6 kinase beta-1, sequence (P23443 whole entry, looked up): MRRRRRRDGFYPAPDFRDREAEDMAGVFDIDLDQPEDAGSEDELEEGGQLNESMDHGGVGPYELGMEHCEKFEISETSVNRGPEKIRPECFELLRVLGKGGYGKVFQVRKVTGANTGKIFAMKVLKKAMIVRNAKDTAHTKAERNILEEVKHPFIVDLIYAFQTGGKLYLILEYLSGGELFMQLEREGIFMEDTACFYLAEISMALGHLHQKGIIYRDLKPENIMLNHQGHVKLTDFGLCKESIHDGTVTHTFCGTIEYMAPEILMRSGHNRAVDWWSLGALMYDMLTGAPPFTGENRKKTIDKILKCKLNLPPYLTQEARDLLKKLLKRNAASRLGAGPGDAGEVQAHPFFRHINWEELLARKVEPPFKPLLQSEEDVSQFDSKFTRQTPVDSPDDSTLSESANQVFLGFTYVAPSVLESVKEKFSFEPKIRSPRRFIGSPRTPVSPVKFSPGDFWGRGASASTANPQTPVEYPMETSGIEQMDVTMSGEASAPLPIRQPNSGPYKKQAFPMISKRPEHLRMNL
Casein kinase I isoform epsilon (Homo sapiens), sequence (P49674 whole entry, looked up, canonical isoform): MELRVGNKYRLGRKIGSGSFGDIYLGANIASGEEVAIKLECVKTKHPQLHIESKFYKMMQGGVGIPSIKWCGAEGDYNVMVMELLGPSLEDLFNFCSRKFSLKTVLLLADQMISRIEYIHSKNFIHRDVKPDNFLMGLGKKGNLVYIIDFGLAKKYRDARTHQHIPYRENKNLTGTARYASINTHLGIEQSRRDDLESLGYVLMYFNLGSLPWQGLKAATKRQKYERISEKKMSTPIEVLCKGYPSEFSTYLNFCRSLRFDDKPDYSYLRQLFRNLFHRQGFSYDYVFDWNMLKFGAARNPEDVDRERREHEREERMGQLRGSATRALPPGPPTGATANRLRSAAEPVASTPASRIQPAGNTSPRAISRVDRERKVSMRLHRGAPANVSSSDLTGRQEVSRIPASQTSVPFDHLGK
Mitogen-activated protein kinase 11 (Homo sapiens), sequence (Q15759 whole entry): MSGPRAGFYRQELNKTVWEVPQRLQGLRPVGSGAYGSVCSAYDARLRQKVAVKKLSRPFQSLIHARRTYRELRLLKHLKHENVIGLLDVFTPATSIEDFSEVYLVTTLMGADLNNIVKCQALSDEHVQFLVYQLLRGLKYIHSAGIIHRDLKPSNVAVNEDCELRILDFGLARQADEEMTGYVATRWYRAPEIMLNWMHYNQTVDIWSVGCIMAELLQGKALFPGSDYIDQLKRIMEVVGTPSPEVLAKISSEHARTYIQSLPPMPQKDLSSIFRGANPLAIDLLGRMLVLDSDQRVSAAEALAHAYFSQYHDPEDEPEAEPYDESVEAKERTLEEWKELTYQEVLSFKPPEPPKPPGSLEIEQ

SMILES | Activity [1] | inhibition [2] [%] | inhibition [3] [%] | inhibition [4] [%] | inhibition [5] [%] | inhibition [6] [%] | inhibition [7] [%] | inhibition [8] [%] | inhibition [9] [%] | inhibition [10] [%] | inhibition [11] [%] | inhibition [12] [%] | inhibition [13] [%] | inhibition [14] [%] | inhibition [15] [%] | inhibition [16] [%] | inhibition [17] [%] | inhibition [18] [%] | inhibition [19] [%] | inhibition [20] [%] | other results
Cc1n[nH]c2ccc(-c3cncc(OC[C@@H](N)Cc4c[nH]c5ccccc45)c3)cc12 | Active | 42 | – | – | – | – | – | – | – | – | – | – | – | – | – | – | – | – | – | – | –
CCCc1cc(-c2cncc(OC[C@@H](N)Cc3c[nH]c4ccccc34)c2)cc2c(C)n[nH]c12 | inactive | – | – | – | – | – | – | – | – | – | – | – | – | – | – | – | – | – | – | – | –
O=C(NCCCNc1nc(Nc2cccc(NC(=O)N3CCCC3)c2)ncc1I)c1cccs1 | – | – | 71 | 76 | 29 | 87 | 91 | 18 | 40 | 37 | 15 | 72 | 42 | 29 | 85 | 14 | 8 | 26 | 13 | 56 | inhibition [21]: 105%; inhibition [22]: 6%; inhibition [23]: 11%; inhibition [24]: 1%; inhibition [25]: 38%; inhibition [26]: 28%
COc1ccccc1N1CCN(c2ncnc3[nH]nc(Br)c23)CC1 | – | 23 | 5 | 4 | 92 | 41 | 48 | 7 | 8 | 4 | 8 | 2 | 63 | 80 | 11 | 3 | 32 | 43 | 14 | 16 | inhibition [21]: -3%; inhibition [22]: 4%; inhibition [23]: 5%; inhibition [24]: -1%; inhibition [25]: 24%; inhibition [26]: 35%
